Screening results as filed in PubChem.
CRFBP-R2 agonist = agonists of CRF-BP/CRF-R2 complex, primary screen, cell-based, HEK293, calcium dye fluorescence, uHTS; 350,000 tested, 0.46% active; CRF-binding protein / CRF receptor 2 complex (human); activation, % at 13.2 µM; calcium dye fluorescence (FLIPR); percent of saturating CRF peptide response;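 active means activation of at least 50%, plus an integration ratio under a set limit after plate pattern correction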;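 further: plate controls were neutral control wells without compound for no effect and CRF at EC100 for full effect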
TRPN1 ag = zebrafish TRPN1 channel agonists, primary screen, cell-based, HEK293, calcium fluorescence. AID 1424, 2008. 220,000 tested, 0.18% active. HEK293 zebrafish TRPN1-YFP, Fluo-8 calcium fluorescence; 100% = response to 87 µM carbachol. transient receptor potential cation channel N1 (TRPN1/NompC), Danio rerio. activation, % at 3 µM;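 active means activation above its plate's cutoff, the mean activation of test wells on that plate plus 3 SD, cut at about 19% in these data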;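 further: 0% = DMSO alone and 100% = 87 µM carbachol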
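Material: zebrafish TRPN1-YFP in HEK293 cells; Doses: single test compound dose, 3 µM nominal, 0.3% DMSO; Timing: dye loading 1 h at 37 °C, then 30 min room temperature; Technique: intracellular calcium fluorescence with Fluo-8; Benchmarks: high carbachol 87 µM, low DMSO alone.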
VIM-2 inh = VIM-2 metallo-beta-lactamase inhibitors, primary screen, biochemical, epi-absorbance readout, Pseudomonas aeruginosa enzyme; purified VIM-2, nitrocefin hydrolysis, epi-absorbance fluorescence; inhibition, % at 5.6 µM; 290,000 tested, 0.89% active; AID 1527, 2009;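 active means inhibition above the mean of all tested compounds plus 3 SD, cutoff set per screening run, cut at about 7.5% in these data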;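 further: red hydrolysis product quenches plate fluorescence so inhibitors raise well fluorescence; 0% = enzyme with DMSO and 100% = DMSO without enzyme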
TRPML3 ag = human TRPML3 channel agonists, primary screen, cell-based, HEK293 TRPML3-YFP, Fluo-8 calcium fluorescence, 3 µM; AID 1448, 2008; 100% = the carbachol control signal; activation, % at 3 µM; Mucolipin-3 (Homo sapiens), Q8TDD5; 220,000 tested, 0.29% active;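 active means activation above its plate's cutoff, the mean activation of the plate's test wells plus 3 SD, cut at about 12% in these data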;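 further: 0% = DMSO only wells and 100% = carbachol wells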
Target sequence (Q8TDD5 whole entry, looked up): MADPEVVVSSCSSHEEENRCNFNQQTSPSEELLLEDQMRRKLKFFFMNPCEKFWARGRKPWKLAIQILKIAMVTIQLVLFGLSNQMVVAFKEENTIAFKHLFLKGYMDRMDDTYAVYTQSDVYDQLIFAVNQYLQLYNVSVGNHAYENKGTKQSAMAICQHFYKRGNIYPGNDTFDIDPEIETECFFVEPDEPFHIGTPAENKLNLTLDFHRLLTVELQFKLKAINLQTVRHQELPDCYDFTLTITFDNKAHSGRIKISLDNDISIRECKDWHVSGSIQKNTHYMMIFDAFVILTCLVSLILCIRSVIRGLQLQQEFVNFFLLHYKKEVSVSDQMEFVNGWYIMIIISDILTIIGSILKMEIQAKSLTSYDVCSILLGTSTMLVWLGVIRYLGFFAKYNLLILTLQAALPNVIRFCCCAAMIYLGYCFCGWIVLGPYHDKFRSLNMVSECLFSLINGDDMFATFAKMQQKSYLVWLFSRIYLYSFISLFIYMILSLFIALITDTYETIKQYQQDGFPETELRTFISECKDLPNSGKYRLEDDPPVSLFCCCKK
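Material: TRPML3-YFP stable HEK293 cells | Dosing: One concentration, 3 µM nominal, 0.3% DMSO | Timing: 125 s total fluorescence read per well | Technique: Fluo-8 calcium dye fluorescence, ex 470-495, em 515-575 nm | Measure: Percent activation from peak-to-basal fluorescence ratio, scaled between DMSO and carbachol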
IMP-1 inh = IMP-1 metallo-beta-lactamase inhibitors, primary screen, biochemical, epi-absorbance readout, Pseudomonas aeruginosa enzyme; metallo-beta-lactamase IMP-1 (Pseudomonas aeruginosa); purified IMP-1, nitrocefin hydrolysis, epi-absorbance fluorescence; inhibition, % at 5.6 µM; 290,000 tested, 0.45% active; AID 1556, 2009;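 active means inhibition above the mean plus 3 SD of all compounds in the same screening run, cut at about 4.5% in these data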;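 further: 0% = IMP-1 with DMSO and 100% = DMSO wells lacking enzyme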
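System: purified IMP-1 / Input: IMP-1 dispensed at 0.2 nM / Medium: 50 mM HEPES pH 7.1, 50 µM ZnSO4, 0.05% Brij 35 / Timing: 15 min enzyme–compound preincubation, then 25 min nitrocefin reaction, 25 °C / Technique: plate fluorescence quenching by hydrolysis product, ex 480/em 530 nm / Repeats: singlicate testing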
CRFBP-R2 block = antagonists of CRF-BP/CRF-R2 complex, primary screen, cell-based, HEK293, calcium dye fluorescence, uHTS; CRF-induced calcium fluorescence; inhibition, % at 11.8 µM; 350,000 tested, 0.59% active; AID 588475, 2011;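 active means inhibition of the ligand-induced calcium signal above about 50% at the single tested concentration, limit read from the data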
Active calls of the source: *. Most compounds without a hit are left out; they make up all but 2.1% or so of the library.

Screening O=C(CN(C1CCCCC1)S(=O)(=O)c1ccc(F)cc1)NCC1CCCO1 (stereo not drawn) returned CRFBP-R2 agonist 1 and CRFBP-R2 block 13.
`CSc1nnc2c(n1)OC(C)=Nc1ccccc1-2` gave CRFBP-R2 agonist 0, TRPN1 ag 0, VIM-2 inh 11*, TRPML3 ag 0, IMP-1 inh -2 and CRFBP-R2 block 6.
Screening Cc1ccc(S(=O)(=O)/N=C2/NC(=O)/C(=C/c3cc([N+](=O)[O-])ccc3O)S2)cc1 returned CRFBP-R2 agonist 67*, VIM-2 inh -1, IMP-1 inh 2 and CRFBP-R2 block -137.
O=C(Nc1ccc(C(F)(F)F)cc1)C1CCCCN1S(=O)(=O)c1ccccc1 (stereo not drawn) was read as CRFBP-R2 agonist 2 and CRFBP-R2 block 38.
Cn1nc(-c2ccc(OCC(=O)Nc3ccccc3)cc2)c2ccccc2c1=O was read as CRFBP-R2 agonist -1, TRPN1 ag 0, VIM-2 inh 9.3*, TRPML3 ag 1, IMP-1 inh -3 and CRFBP-R2 block 9.
Screening COc1ccccc1-c1cc2nc(-c3ccccc3)cc(N3CCN(C(=O)c4ccco4)CC3)n2n1 returned CRFBP-R2 agonist 0 and CRFBP-R2 block -3.
For CSc1cccc(NC(=O)C(C)C)c1 the results were CRFBP-R2 agonist -3, TRPN1 ag 0, VIM-2 inh 0, TRPML3 ag 0, IMP-1 inh 0 and CRFBP-R2 block 51*.
Screening CN(C)S(=O)(=O)c1cccc(NC(=S)N/N=C/c2ccc(O)c(O)c2O)c1 returned CRFBP-R2 agonist 0, TRPN1 ag -1, VIM-2 inh 1, TRPML3 ag 0, IMP-1 inh -2 and CRFBP-R2 block -11.
For Cc1onc(-c2ccccc2)c1C(=O)NC(=S)NNC(=O)c1ccccc1O the results were CRFBP-R2 agonist 202*, TRPN1 ag 81*, VIM-2 inh -3, TRPML3 ag 55*, IMP-1 inh -5 and CRFBP-R2 block -138.
CS(=O)(=O)Nc1ccc(-c2ccc(/C=C3\SC(N)=NC3=O)o2)cc1 was read as CRFBP-R2 agonist 6, VIM-2 inh 8.8*, IMP-1 inh 0 and CRFBP-R2 block -11.
Screening CCNc1nc(NCC)n2c(SCc3ccc(F)cc3)nnc2n1 returned CRFBP-R2 agonist 0, TRPN1 ag 1, VIM-2 inh -1, TRPML3 ag 0, IMP-1 inh -3 and CRFBP-R2 block 51*.
For Cc1cnn(-c2nc(-c3cccs3)cc(C(F)(F)F)n2)c1 the results were CRFBP-R2 agonist -2, TRPN1 ag -1, VIM-2 inh 8.1*, TRPML3 ag 0, IMP-1 inh -1 and CRFBP-R2 block -28.
`O=C1C=C(c2ccc3c(c2)OCO3)C[C@@H](c2ccc(Cl)cc2)C1` gave CRFBP-R2 agonist 4 and CRFBP-R2 block -12.
`CC(C)N1CCc2c(sc(NC(=O)c3nc4ccccc4s3)c2C(N)=O)C1` gave CRFBP-R2 agonist -1, TRPN1 ag 1, VIM-2 inh -1, TRPML3 ag 0, IMP-1 inh -3 and CRFBP-R2 block -11.
For Cc1ccc(-c2nnc(N3CCCCC3)c3ccccc23)cc1S(=O)(=O)N1CCN(C)CC1 the results were CRFBP-R2 agonist -2, TRPN1 ag 0, VIM-2 inh -1, TRPML3 ag 0, IMP-1 inh -3 and CRFBP-R2 block 16.
`O=C(NCc1ccco1)c1sc(=S)n2c1[nH]c(=O)c1ccccc12` gave CRFBP-R2 agonist 55*, TRPN1 ag 3, VIM-2 inh 4, TRPML3 ag 1, IMP-1 inh -1 and CRFBP-R2 block 27.
Screening Clc1ccc(Sc2ccc(/C=N/n3cnnc3)o2)cc1 returned CRFBP-R2 agonist -4, TRPN1 ag -2, VIM-2 inh -4, TRPML3 ag -1, IMP-1 inh -2 and CRFBP-R2 block -6.
